An excerpt weighted towards active compounds, which were near 3.1% of everything screened.
SENP7 block: SENP7 protease inhibitors, primary screen, biochemical, luminescence, uHTS; hit rate 1.5% among 330,000; inhibition, % at 5 µM; recombinant SENP7, Z-RLRGG-aminoluciferin luminescence, 40 min; Sentrin-specific protease 7 (Homo sapiens), Q9BQF6;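 active = inhibition above about 50% at the single test dose, limit read from the data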;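 also: plate controls were DMSO with enzyme for no effect and no enzyme buffer wells for full effect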
Target sequence (Q9BQF6 706-1050 limits assumed): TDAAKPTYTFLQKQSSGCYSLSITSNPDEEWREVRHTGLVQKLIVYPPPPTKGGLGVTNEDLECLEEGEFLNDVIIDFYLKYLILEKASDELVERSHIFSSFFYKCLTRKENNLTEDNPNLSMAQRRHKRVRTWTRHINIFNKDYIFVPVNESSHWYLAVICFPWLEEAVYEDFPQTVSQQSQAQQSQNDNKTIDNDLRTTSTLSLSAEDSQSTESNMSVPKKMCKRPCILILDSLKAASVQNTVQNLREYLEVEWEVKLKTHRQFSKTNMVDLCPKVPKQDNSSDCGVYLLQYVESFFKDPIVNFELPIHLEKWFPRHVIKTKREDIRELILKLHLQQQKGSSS
SENP6 inh: SENP6 protease inhibitors, primary screen, biochemical, luminescence, uHTS; Recombinant SENP6 catalytic domain, aminoluciferin luminescence; inhibition, % at 10 µM; hit rate 1.8% among 330,000; AID 2599, 2010;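 active = inhibition above about 50% at the single tested dose, limit read from the data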;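 also: plate controls were DMSO wells with enzyme for no effect and DMSO wells lacking enzyme for full effect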
SENP8 block-1: SENP8 protease inhibitors, primary screen, biochemical, luminescence; hit rate 1.2% among 330,000; inhibition, % at 10 µM; purified SENP8, Z-RLRGG-aminoluciferin cleavage; AID 2540, 2010; in the data active = inhibition above about 50%
SENP8 block-2: human SENP8 protease inhibitors, primary screen, biochemical, fluorescence, Nedd8 protein substrate, uHTS. Sentrin-specific protease 8 (Homo sapiens), Q96LD8. recombinant SENP8. inhibition, % at 20 µM. hit rate 0.64% among 360,000; in the data active = inhibition mostly above about 40%, no sharp cut-off; inactive = mostly below about 27%
UBC13 polyUb: UBC13 polyubiquitin chain formation inhibitors, primary screen, biochemical, TR-FRET, uHTS | inhibition, % at 20 µM | hit rate 0.47% among 330,000 | AID 485273, 2010; in the data active = inhibition above about 45%, passing the limit was not always enough; inconclusive = no clear call, values can overlap the other calls
Apaf1 inhib: inhibitors of human Apaf-1 apoptosome, primary screen, biochemical, DEVD-Rh110 fluorescence, uHTS. reconstituted apoptosome caspase-3 activity. inhibition, % at 20 µM. hit rate 0.71% among 330,000; active = inhibition of at least 40% at 20 µM;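 also: plate controls were DMSO wells for no effect and DEVD-CHO caspase inhibitor wells for full effect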
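System – cell-free apoptosome with Apaf-1, procaspase-3 and caspase-9 · Buffer or medium – pH 7.5 Hepes buffer with CHAPS, BSA, DTT · Also added – cytochrome c with DEVD-Rh110 · Times – 30 min compound preincubation, 50 min activation, room temperature · Technique – Rh110 fluorescence intensity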
SENP8 conf: SENP8 protease inhibitors, retest, confirmation, biochemical, luminescence, single concentration; shares compounds with SENP7 block; Recombinant SENP8, Z-RLRGG-aminoluciferin luminescence, 60 min; inhibition, % at 12.5 µM; hit rate 40% among 6,200;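 active = mean inhibition across replicates above about 50%, limit read from the data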
SENP6 confirm: SENP6 protease inhibitors, confirmation, biochemical, luminescence, single concentration; shares compounds with SENP7 block; recombinant SENP6, Z-RLRGG-aminoluciferin luminescence; inhibition, % at 12.5 µM; hit rate 58% among 6,200
SENP7 confirm: SENP7 protease inhibitors, retest, confirmation, biochemical, luminescence, single concentration | shares compounds with SENP7 block | recombinant SENP7, Z-RLRGG-aminoluciferin luminescence, 40 min | inhibition, % at 12.5 µM | hit rate 69% among 6,200 | AID 488917, 2010
Casp3 select: caspase-3 protease inhibitors, confirmation, selectivity assay for SENP inhibitor project, biochemical, single concentration; AID 488918, 2010; shares compounds with SENP7 block; purified caspase-3, Z-DEVD-aminoluciferin luminescence, 60 min; inhibition, % at 12.5 µM; hit rate 60% among 6,200;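 active = mean inhibition above about 50%, limit read from the data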;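 also: plate controls were enzyme with DMSO for no effect and wells without caspase-3 for full effect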
Luc interf: interferes with luciferase luminescence in SENP counter-screen; hit rate 39% among 6,200; Pre-incubated SENP8/Z-RLRGG-aminoluciferin, luciferase luminescence interference; shares compounds with SENP7 block; inhibition, % at 12.5 µM;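 active = mean inhibition above about 50% when retested at one dose, limit read from the data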;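 also: plate controls were DMSO wells with completed reaction for no effect and substrate without enzyme for full effect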
Numbers without * were called inactive; i = inactive; ? = inconclusive; . = no result shown.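 The calls were made as follows, unless noted: active = mean inhibition above about 50% in the one-dose retest (limit read from the data); inactive = the rest.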

SMILES	SENP7 block	SENP6 inh	SENP8 block-1	SENP8 block-2	UBC13 polyUb	Apaf1 inhib	SENP8 conf	SENP6 confirm	SENP7 confirm	Casp3 select	Luc interf
COc1cc(OC)c2c(C)cc(=O)oc2c1C(CCN1CCOCC1)c1ccc2c(c1)OCO2 (stereo not drawn)	-11.1	-22.3	-18.3	-217.1	24.9	35.4	.	.	.	.	.
COc1ccc(S(=O)(=O)N2CCCC(c3cc(C(=O)NCc4cccnc4)no3)C2)cc1 (stereo not drawn)	.	.	.	15.1	.	.	.	.	.	.	.
O=C(Nc1ccc(F)c(Cl)c1)c1cc(C2CCCN(C(=O)CCc3ccccc3)C2)on1 (stereo not drawn)	.	.	.	21.7	.	.	.	.	.	.	.
COc1cccc(-c2noc(-c3cccs3)n2)c1	93.6*	92.3*	87.7*	0.7	9.9	17.7	41.3	94.7*	101.5*	87.7*	85.4*
COc1ccc2[nH]c3c(=O)n(Cc4ccc(C(=O)N5CCC(C(N)=O)CC5)cc4)c(=S)[nH]c3c2c1	56.6*	68.6*	66.5*	-300.0	-6.5	-2.2	73.1*	72.0*	87.3*	68.2*	41.1
COc1cccc(NC(=O)Nc2ccc3c(c2)CCC3)c1	66.7*	57.9*	52.1*	4.4	4.2	4.8	1.0	14.4	83.0*	.	31.2
CCOC(=O)c1ccc(Nc2cnc3ccccc3n2)cc1	56.4*	18.0	-13.7	-331.9	-0.3	-0.9	7.4	20.0	63.0*	11.4	7.7
CN=C1S/C(=C\c2cccc(Cl)c2Cl)C(=O)N1C	48.8	76.8*	67.0*	.	4.4	7.7	-9.5	41.0	38.3	17.0	11.1
CS(=O)(=O)Cc1ccc(C(=O)Nc2cccc(-c3nc4ccccc4[nH]3)c2)cc1	66.9*	78.5*	50.4*	5.2	1.4	12.6	59.2*	56.7*	81.4*	62.2*	22.6
COc1cccc(C(=O)/C=C/Nc2cc(C)ccc2O)c1	101.1*	91.8*	84.1*	-14.9	-12.4	14.0	5.3	92.4*	99.4*	71.9*	86.6*
Cc1cccc(OCC(=O)Nc2nccs2)c1C	96.1*	95.0*	89.6*	1.4	-11.8	12.8	89.2*	91.8*	100.2*	94.1*	86.7*
COc1ccc(N2CCN(C(=S)Nc3cc(C)ccc3C)CC2)cc1	81.1*	-11.1	8.9	11.0	0.3	-25.4	-2.2	2.3	9.1	4.1	0.2
O=C(O)c1ccc(COc2ccc(Cl)cc2)o1	81.5*	79.2*	80.2*	15.7	6.2	-3.7	91.0*	90.2*	97.4*	31.7	89.4*
O=C(Oc1ccc2ccccc2c1)c1ccccc1	-3.5	83.4*	70.8*	4.7	-5.4	-1.0	73.5*	86.2*	95.1*	65.7*	69.6*
COc1ccc(NC(=O)c2sc(=O)n(Cc3cccc(C(F)(F)F)c3)c2C)cc1OC	.	.	.	-0.9	.	.	.	.	.	.	.
